In PubChem BioAssay AID651572 (The Scripps Research Institute Molecular Screening Center, 2012):
Where “and” joins values, the source holds several entries; their conditions need not be identical. Equal entries are not always repeated. About 950 (0.26%) of roughly 360,000 compounds were called active. This is one part of a sample in which actives are shown more often than they occur.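 Rule for the calls: active = inhibition above a per-plate limit, mean inhibition of low control wells plus 3 SD (cut at about 25% in these data); inactive = the rest.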 The source holds several records for some structures; these can differ, active in one and inactive in another.

Target: ADP-ribosylation factor GTPase-activating protein 1 (Rattus norvegicus) (UniProt Q62848)
Sequence (Q62848 1-136 limits assumed): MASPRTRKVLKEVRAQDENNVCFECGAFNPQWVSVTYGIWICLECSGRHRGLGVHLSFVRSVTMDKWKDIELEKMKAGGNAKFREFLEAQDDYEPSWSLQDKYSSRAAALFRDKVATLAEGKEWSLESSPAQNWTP
Assay: blockers of ARFGAP1-stimulated ARF1 GTP hydrolysis – biochemical, fluorescence polarization, GDP tracer, primary screen (AID 651572);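 note: 0% = DMSO wells with enzyme and 100% = wells lacking Arfgap1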
Details: GDP FP detection, at 16.5 µM, stronger effect = higher value
Method in brief: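 System: truncated rat Arfgap1 GAP domain / Benchmarks: high control wells lacking Arfgap1, low control full reaction with DMSO / Times: compound-enzyme preincubation 20 min, reaction 120 min, detection 60 min, 25 °C / Repeats: one replicate per compound / Also added: human ARF1(Δ1-17)-GTP substrate / Measured by: Tracer-displacement fluorescence polarization with EDTA stop, 620/688 nm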

Row | Structure (SMILES) | inhibition
1 | COC(=O)c1cc2c(c3c4cc(F)ccc4n(S(=O)(=O)c4ccccc4)c13)C(=O)N(Cc1ccccc1OC)C2 | -6.31% (inactive)
2 | COc1ccccc1CCn1cnc(-c2ccccc2)c1C(C)C | 2.03% (inactive)
3 | O=C(NCc1ccccc1)[C@H]1CCCN1C(=O)[C@H]1CCCN1C(=O)N1CCOCC1 | -1.77% (inactive)
4 | C[C@H](CO)N1C[C@H](C)[C@@H](CN(C)C(=O)Nc2ccccc2F)OCc2cn(nn2)CCCC1=O | 5.05% (inactive)
5 | COC(=O)[C@]12C[C@H](CC(=O)NCCCCc3ccccc3)C(=O)N(Cc3ccc4c(c3)OCO4)C1=C[C@H](C(C)(C)C)O[C@@H]2C | 2.49% (inactive)
6 | C=CC[C@]12C[C@@]3(O[C@H](c4ccc(C(F)(F)F)cc4)N=C3C[C@H](c3ccc(OC)cc3)[C@H]1C)N(C1CCN(Cc3ccccc3)CC1)C2=O | 4.67% (inactive)
7 | COc1ccc(-n2nc3c(N4CCC(C(=O)NCc5ccccc5)CC4)nnc(C)c3c2C)cc1 | 26.9% (active)
8 | Nc1[nH]c(C(=O)c2ccc(Br)cc2)c(-c2ccc3c(c2)OCO3)c1C(=O)NCCc1c[nH]c2ccccc12 | 15.2% (inactive)
9 | CC(C)C[C@H](NC(=O)CC1CCCC1)C(=O)N1CCC[C@H]1C(=O)NCc1ccccc1 | 2.12% (inactive)
10 | CCSc1ccccc1C(=O)NCc1ccc(OC)cc1 | -5.39% (inactive)
11 | CC[C@H](C)[C@H]1CNC(=O)C(=O)N1CC1CCN(CCc2ccc(OC)c(OC)c2)CC1 | 4.8% (inactive)
12 | CCOC(=O)C1CCN(C(c2cc3cc(C)cc(C)c3[nH]c2=O)c2nnnn2C2CCCCC2)CC1 (stereo not drawn) | 38.1% (active)
13 | Oc1cccc2ccc(/C=C/c3ccc(Br)s3)nc12 | 9.22% (inactive)
14 | c1ccc(-c2cc(-c3nnc4sc(-c5ccccn5)nn34)[nH]n2)cc1 | 37.4% (active)
15 | COc1cc(C2C(C(=O)c3ccco3)=C(O)C(=O)N2c2cc(C)on2)ccc1OCc1ccccc1 (stereo not drawn) | -0.46% (inactive)
16 | COC(=O)C1=C(C)N(Cc2ccc(C(F)(F)F)cc2)C(=NCc2ccc(C(F)(F)F)cc2)NC1c1cccc(Cl)c1 (stereo not drawn) | 9.23% (inactive)
17 | Cc1nc(NC(=O)C(C)(C)C)sc1[N+](=O)[O-] | -3.35% (inactive)
18 | OC(COc1ccc(CN2CCSCC2)cc1)CN1CCCCC1 (stereo not drawn) | -6.07% (inactive)
19 | O=C(C(=O)N1CCC(CNC(=O)c2cccnc2Cl)CC1)c1cccs1 | 12.7% (inactive)
20 | COC(=O)[C@]12C[C@H](CC(=O)N3CCN(C(=O)C4CC4)CC3)C(=O)N(Cc3ccc4c(c3)OCO4)C1=C[C@H](C(C)(C)C)O[C@@H]2C | 11.2% (inactive)
21 | COc1ccc(CNC(=O)C(Cc2ccccc2)n2cccc2)cc1 (stereo not drawn) | 33.6% (active)
22 | Cc1cc(N2CCN(C(=O)OC(C)(C)C)C[C@H]2C)ccc1N1CCN(Cc2ccccc2)[C@H](C)C1 | 1.76% (inactive)
23 | COc1ccc(S(=O)(=O)Nc2ccc3c(c2)C(=O)N([C@H](C)CO)C[C@H](C)[C@@H](CN(C)C)OCCCC[C@H](C)O3)cc1 | 1.2% (inactive)
24 | CCCCCCCCN1C(=O)[C@@H](CC(=O)NCc2ccc(C)o2)C[C@@]2(C(=O)OC)C1=C[C@H](C(C)(C)C)O[C@@H]2C | 13.1% (inactive)
25 | Brc1ccc(COCCc2cn(Cc3ccccc3)c3ccccc23)cc1 | 10.9% (inactive)
26 | CSc1ccc(Oc2cccc3c2S(=O)(=O)N([C@H](C)c2ccccc2)C[C@@H](COCc2ccccc2)O3)cc1C | -6.49% (inactive)

Row | Structure (SMILES) | inhibition
27 | NC(=O)c1ncn([C@@H]2O[C@H](C(=O)O)[C@@H](O)[C@H]2O)n1 | -10.5% (inactive)
28 | Cc1ccc(NC(=O)N2c3ccccc3SC2c2ccco2)c(C)c1 (stereo not drawn) | -11.2% (inactive)
29 | Cc1ccc(-n2ncc3c(=O)n(-c4ccc(C)c(C)c4)c(-c4ccco4)nc32)cc1 | -1.3% (inactive)
30 | O=C(O)c1ccc(S(=O)(=O)N2CCOCC2)o1 | -3.82% (inactive)
31 | COC(=O)[C@]12C[C@H](CC(=O)NCc3ccc(OC)c(OC)c3)C(=O)N(Cc3ccccc3)C1=C[C@H](C(C)C)O[C@@H]2C1CC1 | 1.55% (inactive)
32 | O=C(/C=C/c1cn(-c2ccccc2)nc1-c1ccc2c(c1)OCCO2)NCCCN1CCOCC1 | 25.8% (active)
33 | CC(=O)C1=C(C)N(Cc2ccccc2)C(=S)NC1c1cccc(Br)c1 (stereo not drawn) | 20.9% (inactive)
34 | Cc1cc(Br)cn2c(Cc3ccccc3C(F)(F)F)c(-c3ccc(C#N)cc3)nc12 | -8.18% (inactive)
35 | Cc1nnc(SCCCn2c(N3CCCCC3)nc3c2c(=O)[nH]c(=O)n3C)s1 | -8.33% (inactive)
36 | CC(C)CNc1cccc2c1S(=O)(=O)N[C@H](C)CO2 | 1.59% (inactive)
37 | O=C(CCc1ccccc1)Nc1nn[nH]n1 | 11.2% (inactive)
38 | COC(=O)Cc1nnn2c1[C@H](C)[C@@H](OC)c1cc(Br)ccc1-2 | -3.05% (inactive)
39 | OC(COc1cccc(OCC(O)CN2CCCC2)c1)CN1CCCC1 (stereo not drawn) | 28.2% (active)
40 | Cc1cc(C)cc(NC(=O)C2CCCN(S(=O)(=O)c3ccc4[nH]c(=O)ccc4c3)C2)c1 (stereo not drawn) | 27.2% (active)
41 | Cc1cc(C)c2[nH]c(=O)c(C(c3nnnn3Cc3ccc4c(c3)OCO4)N3CCCC3)cc2c1 (stereo not drawn) | 6.09% (inactive)
42 | C[C@H]1[C@H](c2ccccc2)Oc2cc(Br)ccc2S(=O)(=O)N1Cc1cccc(F)c1 | -1.97% (inactive)
43 | COc1ccc(N2CCN(C(c3cc4ccc(C)cc4[nH]c3=O)c3nnnn3C3CCCC3)CC2)cc1 (stereo not drawn) | 7.55% (inactive)
44 | COc1ccc(NC(=O)c2cn(-c3ccccc3)nc2SC)cc1 | 25.1% (active)
45 | Cc1cc(OC(=O)NCCc2ccc(F)cc2)ccc1F | 17% (inactive)
46 | CCC(=C/c1sc2ccc3ccccc3c2[n+]1C)/C=C1\Sc2ccc3ccccc3c2N1C | 39.3% (active)
47 | CN(C)CCNC(=O)c1ccc(-c2cn3c(-c4ccc(Oc5ccccc5)cc4)cnc3cn2)cc1 | 40.4% (active)
48 | COc1ccc(NC(=O)N(C)C[C@@H]2OCCCC[C@@H](C)Oc3ccc(NC(=O)NC4CCCCC4)cc3C(=O)N([C@H](C)CO)C[C@@H]2C)cc1 | -0.56% (inactive)
49 | COC(=O)[C@]12C[C@H](CC(=O)NCCc3ccccc3OC)C(=O)N(Cc3ccccc3)C1=C[C@H](C(C)C)O[C@@H]2C1CC1 | -5.59% (inactive)
50 | COc1ccccc1OCc1nnc(SCC(N)=O)n1-c1ccccc1 | 3.32% (inactive)
51 | O=C(Nc1ccccc1)c1cc2ccccc2[nH]1 | -4.92% (inactive)
52 | CCCc1nc2oc3c(OCC)ncnc3c2c2c1COC(C)(C)C2 | 16.9% (inactive)

Row | Structure (SMILES) | inhibition
53 | CC(=O)c1ccc(S(=O)(=O)NCC2CCN(C(=O)C(=O)c3cccs3)CC2)cc1 | 0.05% (inactive)
54 | Cc1[nH]nc2c1C(c1ccc(Br)cc1)NC2=O (stereo not drawn) | 2.74% (inactive)
55 | CCCCOCC1CN(CCCC)S(=O)(=O)c2c(Oc3ccc(F)cc3)cccc2O1 (stereo not drawn) | -16.2% (inactive)
56 | OC(c1ccccc1)(c1ccccc1)C1CCN(CCCOc2ccc(-c3ccsc3)cc2)CC1 | 15.6% (inactive)
57 | COc1cccc(CNc2nc(C(F)(F)F)nc3ccccc23)c1 | 27.8% (active)
58 | CCOC(=O)Cn1c2c(n(-c3ccc(F)cc3)c1=O)C=C(c1ccccc1)[C@@H](C)C(C(=O)N(C)C1CCCCC1)=C2 | -3.57% (inactive)
59 | CC(C)(C)NC(=O)CSc1nnc(NC(=O)CCc2ccccc2)s1 | 0.73% (inactive)
60 | CN1CCCCC(NC(=O)C(C)(C)C)C1=O (stereo not drawn) | -2.4% (inactive)
61 | CCCN(CC(=O)Nc1ccccc1C)C(=O)c1ccc2[nH]c3c(c2c1)CC(C)CC3 (stereo not drawn) | 11.3% (inactive)
62 | CC1CCN(S(=O)(=O)c2ccc3[nH]c(=O)ccc3c2)CC1 | -6.93% (inactive)
63 | Nc1ncnc2c1ncn2[C@@H]1O[C@H](C(=O)N[C@@H](CCc2ccccc2)C(=O)NCC(=O)N2CCOCC2)[C@@H](O)[C@H]1O | -17.3% (inactive)
64 | O=C(NCc1ccccc1)[C@H]1CCCN1C(=O)[C@@H]1CCCN1C(=O)c1ccc(Cl)cc1Cl | 11.1% (inactive)
65 | O=C(O)Cn1cnc2c(NCc3ccccc3)ncnc21 | -10.7% (inactive)
66 | COCCCNC(=O)C[C@H]1C[C@@]2(C(=O)OC)C(=C[C@H](C(C)(C)C)O[C@@H]2C)N(Cc2ccc3c(c2)OCO3)C1=O | 2.5% (inactive)
67 | Cc1[nH]c2ccccc2c1CC(=O)Nc1ccc(Nc2cccnc2)c(-c2cccc(Cl)c2)c1 | 16.8% (inactive)
68 | CCN(CC)c1ccc(NC(=O)CN2CCN(c3ccccn3)CC2)cc1 | 45.5% (active)
69 | COCCNC(=S)N(C)[C@H]1C[C@H]2c3[nH]c4ccccc4c3CCN2C[C@H]1[C@H](C)O | 8.23% (inactive)
70 | Nc1[nH]c(C(=O)c2ccccc2)c(-c2ccc(Cl)cc2Cl)c1C(=O)c1ccccc1 | -3.18% (inactive)
71 | COC(=O)[C@H](CC(C)C)NS(=O)(=O)c1c(F)cccc1F | 4.12% (inactive)
72 | COc1ccc(NC(=O)c2ccccc2CC[N+](=O)[O-])cc1 | -2.01% (inactive)
73 | Cc1noc(C)c1NC(=O)Nc1ccc2c(c1)C(=O)N([C@H](C)CO)C[C@H](C)[C@H](CN(C)Cc1ccncc1)OCCCC[C@@H](C)O2 | 7.37% (inactive)
74 | C#C[C@]1(O)CC[C@H]2[C@@H]3CCC4=CC(=O)CC[C@@H]4[C@H]3CC[C@@]21CC | -2.58% (inactive) and 25.1% (active)
75 | COc1cccc(-c2cc(CNC(=O)[C@@H](Cc3ccccc3)NC(=O)[C@H]3O[C@@H](n4cnc(C(N)=O)n4)[C@H](O)[C@@H]3O)no2)c1 | -9.08% (inactive)
76 | CC(=O)c1cccc(-c2cnc3c(NC=O)cc(-c4ccccc4Oc4ccccc4)cn23)c1 | -2.03% (inactive)
77 | CCOc1ccc(C(=O)Nc2cccc(SC)c2)cc1 | 2.92% (inactive)
78 | Cc1ccccc1C(=O)N[C@H](C(=O)N1CCC[C@H]1C(=O)NCc1ccccc1)C(C)C | -4.95% (inactive)
